The subject of one series is Mus musculus. Nature of the series: Immuno-stimulatory activity in ICR mouse assessed as induction of GM-progenitor cell proliferation in serum at […], sc using liposomal formulation measured after 6 hrs. It counts as functional, organism-based. In outline: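 Female ICR mice, 3 months old, four per group, given liposomal preparations sc at 100 nmol per dose in 200 μL. Serum collected 6 h later and added to cultured granulocyte–monocyte progenitors. GM-CFU colonies counted, with serum-free cells as baseline. Dunnett's test is used versus the infusion-solution control.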

The test system of series [1] is Oryctolagus cuniculus. Briefly: Toxicity in New Zealand albino rabbit assessed as skin irritation at 100 nmol/kg, sc using liposomal formulation measured up to 2 months post dose. Format: organism-based. The note with it: in vivo.
Series [2] relates to Oryctolagus cuniculus. Nature of the series: Toxicity in Chinchilla rabbit assessed as skin irritation at 100 nmol/kg, iv using micellar formulation measured up to 2 months post dose. It counts as organism-based. The settings on record: in vivo.
Series [3] addresses NACHT, LRR and PYD domains-containing protein 3 (Homo sapiens, UniProt Q96P20). Briefly: Agonist activity at NLRP3 in human […] cells assessed as induction of LPS-induced IL-1beta secretion by HEK-Blue reporter cell based assay. In short, it runs like this: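 THP1-Null cells stimulated with compounds; mature IL-1β released is detected with HEK-Blue IL-1β cells through SEAP reporter activity in the supernatant, read colorimetrically with QUANTI-Blue. ATP serves as positive standard. Untreated HEK-Blue IL-1β cells serve as negative control; comparison by ANOVA with Dunnett's test.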

Series [4] concerns Oryctolagus cuniculus. Briefly: Pyrogenic activity in New Zealand albino rabbit assessed as change in maximum body temperature at 100 nmol/kg, sc using liposomal formulation measured at 30 mins time intervals for 9 to 24 hrs (reference value: 0.2 degC). It counts as toxicity, organism-based. The note with it: in vivo. In outline: (§1)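 Standard rabbit pyrogenicity test, three animals per group, iv or modified sc application of free (micellar) or liposomal formulations. Maximum temperature rise (+ΔTmax) summed per group; sum below 1.1 °C classed as nonpyrogenic. Temperature followed a further 24 h for delayed pyrogenicity.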

Series [5] has as its system Oryctolagus cuniculus. Nature of the series: Toxicity in New Zealand albino rabbit assessed as behavioral changes at 100 nmol/kg, sc using liposomal formulation measured up to 2 months post dose. It counts as organism-based. The note with it: in vivo.
The test system of series [6] is Oryctolagus cuniculus. Briefly: Toxicity in Chinchilla rabbit assessed as behavioral changes at 100 nmol/kg, iv using micellar formulation measured up to 2 months post dose. It counts as organism-based. The settings on record: in vivo.
The test system of series [7] is Oryctolagus cuniculus. Briefly: Toxicity in New Zealand albino rabbit assessed as weight loss at 100 nmol/kg, sc using liposomal formulation measured up to 2 months post dose. Format: organism-based. The settings on record: in vivo.
The target in series [8] is Nucleotide-binding oligomerization domain-containing protein 2 (Homo sapiens) (UniProt Q9HC29). Briefly: Agonist activity at human NOD2 receptor expressed in mouse Raw-Blue reporter cells at 10 uM after 48 hrs in presence of gefitinib by SEAP reporter gene assay. Format: cell-based.
The subject of series [9] is Oryctolagus cuniculus. Briefly: Toxicity in Chinchilla rabbit assessed as weight loss at 100 nmol/kg, iv using micellar formulation measured up to 2 months post dose. Format: organism-based. The note with it: in vivo.
The subject of series [10] is Oryctolagus cuniculus. Nature of the series: Pyrogenic activity in Chinchilla rabbit assessed as change in maximum body temperature at 100 nmol/kg, iv using micellar foemulation measured at 30 mins time intervals. Format: toxicity, organism-based. The note with it: in vivo, 0.5 h. In short, it runs like this: as §1
Series [11] has as its target Nucleotide-binding oligomerization domain-containing protein 2 (Homo sapiens) (UniProt Q9HC29). Nature of the series: Agonist activity at human NOD2 receptor expressed in mouse Raw-Blue reporter cells at 10 uM after 24 hrs in presence of GSK717 by SEAP reporter gene assay.
In series [12] the test system is Oryctolagus cuniculus. Nature of the series: Toxicity in New Zealand albino rabbit assessed as necrosis at site of application at 100 nmol/kg, sc using liposomal formulation measured up to 2 months post dose. Format: organism-based. The note with it: in vivo.
In series [13] the target is Nucleotide-binding oligomerization domain-containing protein 2 (Homo sapiens) (UniProt Q9HC29). Briefly: Agonist activity at human NOD2 receptor expressed in mouse Raw-Blue reporter cells at 10 uM after 48 hrs by SEAP reporter gene assay. It counts as cell-based. In outline: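 RAW 264.7-derived RAW-Blue cells carrying an NF-κB/AP-1-inducible SEAP reporter, exposed to compounds at 10 μM for 48 h. Colorimetric SEAP read-out at 650 nm. MDP serves as positive control. ANOVA with Dunnett's test versus untreated cells and versus MDP.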
(A reporter such as luciferase makes a cellular process visible.)

Series [14] concerns Oryctolagus cuniculus. Nature of the series: Toxicity in Chinchilla rabbit assessed as necrosis at site of application at 100 nmol/kg, iv using micellar formulation measured up to 2 months post dose. Format: organism-based. The settings on record: in vivo.
The target of series [15] is T1, Nucleotide-binding oligomerization domain-containing protein 1 (Homo sapiens) (UniProt Q9Y239).
T1 sequence (whole entry): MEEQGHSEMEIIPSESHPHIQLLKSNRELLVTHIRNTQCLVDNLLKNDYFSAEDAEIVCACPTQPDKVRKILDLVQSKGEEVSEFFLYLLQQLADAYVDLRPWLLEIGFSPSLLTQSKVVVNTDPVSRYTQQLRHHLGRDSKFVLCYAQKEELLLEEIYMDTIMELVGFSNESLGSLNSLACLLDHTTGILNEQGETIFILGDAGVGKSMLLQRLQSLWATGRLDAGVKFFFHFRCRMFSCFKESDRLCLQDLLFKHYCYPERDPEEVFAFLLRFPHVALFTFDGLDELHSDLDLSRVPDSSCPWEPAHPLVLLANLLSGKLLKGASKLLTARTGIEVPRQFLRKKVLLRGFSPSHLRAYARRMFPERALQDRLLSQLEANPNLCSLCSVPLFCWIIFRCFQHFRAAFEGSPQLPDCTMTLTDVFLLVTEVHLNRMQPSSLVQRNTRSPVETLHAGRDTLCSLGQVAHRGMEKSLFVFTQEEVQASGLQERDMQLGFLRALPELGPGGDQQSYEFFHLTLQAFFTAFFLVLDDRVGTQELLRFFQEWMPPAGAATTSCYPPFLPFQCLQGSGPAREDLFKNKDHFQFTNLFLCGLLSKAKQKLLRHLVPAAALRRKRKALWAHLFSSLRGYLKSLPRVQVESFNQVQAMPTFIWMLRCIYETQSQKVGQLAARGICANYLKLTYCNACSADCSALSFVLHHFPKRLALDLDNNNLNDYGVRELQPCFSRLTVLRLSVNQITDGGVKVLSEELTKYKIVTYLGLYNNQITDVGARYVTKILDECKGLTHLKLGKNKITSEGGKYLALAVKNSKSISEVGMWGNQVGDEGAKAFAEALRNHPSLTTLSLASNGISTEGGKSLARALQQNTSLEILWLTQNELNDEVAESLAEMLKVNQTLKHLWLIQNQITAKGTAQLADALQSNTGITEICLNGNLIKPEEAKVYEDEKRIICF
Nature of the series: Agonist activity at human NOD1 receptor expressed in HEK-Blue reporter cells at 10 uM after 48 hrs by SEAP reporter gene assay. It counts as cell-based. In short, it runs like this:
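HEK293 cells cotransfected with human NOD1 and an NF-κB/AP-1-inducible SEAP reporter, exposed to compounds at 10 μM for 48 h. SEAP is read at 650 nm with QUANTI-Blue. Diaminopimelic acid derivatives serve as NOD1 positive controls. Dunnett's test is used versus untreated cells.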

Each structure is given as a SMILES string. Activity calls are given as the source filed them. The rule behind the calls is not given here.

The source of these data is ChEMBL document CHEMBL4024746, “Nonpyrogenic Molecular Adjuvants Based on norAbu-Muramyldipeptide and norAbu-Glucosaminyl Muramyldipeptide: Synthesis, Molecular Mechanisms of Action, and Biological Activities in Vitro and in Vivo” (J Med Chem, 2017).

Chain of NACHT, LRR and PYD domains-containing protein 3 (Q96P20 whole entry, the tested form may be a part): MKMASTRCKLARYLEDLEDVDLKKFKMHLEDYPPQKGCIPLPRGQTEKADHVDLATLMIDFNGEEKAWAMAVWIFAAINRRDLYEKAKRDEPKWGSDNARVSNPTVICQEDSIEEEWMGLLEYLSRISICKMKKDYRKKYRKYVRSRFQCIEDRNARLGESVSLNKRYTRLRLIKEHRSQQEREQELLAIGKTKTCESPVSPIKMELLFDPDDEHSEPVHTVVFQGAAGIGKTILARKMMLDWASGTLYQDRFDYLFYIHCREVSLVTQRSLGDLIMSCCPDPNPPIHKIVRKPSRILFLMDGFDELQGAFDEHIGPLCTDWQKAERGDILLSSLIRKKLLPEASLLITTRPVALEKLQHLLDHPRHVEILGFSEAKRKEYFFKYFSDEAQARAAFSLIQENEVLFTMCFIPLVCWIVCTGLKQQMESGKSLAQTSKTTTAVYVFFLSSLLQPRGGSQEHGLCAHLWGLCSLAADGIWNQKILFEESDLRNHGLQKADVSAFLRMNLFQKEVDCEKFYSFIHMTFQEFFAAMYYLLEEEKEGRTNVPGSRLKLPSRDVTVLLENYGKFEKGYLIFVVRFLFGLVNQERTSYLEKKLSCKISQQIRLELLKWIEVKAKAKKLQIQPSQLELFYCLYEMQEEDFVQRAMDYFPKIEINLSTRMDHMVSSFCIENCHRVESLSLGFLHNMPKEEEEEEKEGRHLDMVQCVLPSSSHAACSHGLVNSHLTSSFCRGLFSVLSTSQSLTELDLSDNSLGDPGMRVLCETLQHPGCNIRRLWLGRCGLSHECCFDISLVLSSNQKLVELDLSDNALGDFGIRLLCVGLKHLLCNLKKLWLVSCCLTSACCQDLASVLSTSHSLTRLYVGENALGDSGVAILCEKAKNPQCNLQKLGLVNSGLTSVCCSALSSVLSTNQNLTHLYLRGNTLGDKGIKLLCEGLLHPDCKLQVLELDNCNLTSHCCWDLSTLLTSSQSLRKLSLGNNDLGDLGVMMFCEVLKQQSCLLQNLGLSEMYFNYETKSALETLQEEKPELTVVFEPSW
Chain of Nucleotide-binding oligomerization domain-containing protein 2 (Homo sapiens) (Q9HC29 whole entry, the tested form may be a part): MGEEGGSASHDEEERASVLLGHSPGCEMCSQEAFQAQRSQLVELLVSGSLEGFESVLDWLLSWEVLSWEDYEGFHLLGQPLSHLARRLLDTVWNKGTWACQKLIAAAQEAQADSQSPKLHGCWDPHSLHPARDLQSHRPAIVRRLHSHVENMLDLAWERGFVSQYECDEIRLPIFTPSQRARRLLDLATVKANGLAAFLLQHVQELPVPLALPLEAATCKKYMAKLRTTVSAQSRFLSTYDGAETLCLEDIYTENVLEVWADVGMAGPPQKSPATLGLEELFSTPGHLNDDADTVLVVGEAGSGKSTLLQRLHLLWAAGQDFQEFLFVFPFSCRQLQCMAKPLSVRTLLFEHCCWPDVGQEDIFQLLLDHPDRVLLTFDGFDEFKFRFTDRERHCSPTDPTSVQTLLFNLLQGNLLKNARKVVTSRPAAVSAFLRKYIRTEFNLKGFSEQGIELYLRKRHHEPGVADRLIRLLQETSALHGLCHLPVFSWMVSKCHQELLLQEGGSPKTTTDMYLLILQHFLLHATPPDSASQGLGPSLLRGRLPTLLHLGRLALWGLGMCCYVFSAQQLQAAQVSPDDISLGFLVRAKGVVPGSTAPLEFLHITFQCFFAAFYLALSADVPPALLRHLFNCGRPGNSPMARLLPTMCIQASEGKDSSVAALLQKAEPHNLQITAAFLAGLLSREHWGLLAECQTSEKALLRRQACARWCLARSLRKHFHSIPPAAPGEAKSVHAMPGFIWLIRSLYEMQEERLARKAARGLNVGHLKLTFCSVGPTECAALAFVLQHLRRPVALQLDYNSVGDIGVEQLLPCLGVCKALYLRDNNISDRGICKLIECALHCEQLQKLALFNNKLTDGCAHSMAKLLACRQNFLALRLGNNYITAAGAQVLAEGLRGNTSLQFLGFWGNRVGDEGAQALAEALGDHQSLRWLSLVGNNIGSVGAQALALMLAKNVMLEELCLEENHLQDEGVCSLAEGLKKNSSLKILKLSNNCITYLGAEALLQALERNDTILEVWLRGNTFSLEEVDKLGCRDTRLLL

On to `CCCCCCCCCCCCCCC(CCCCCCCCCCCCCC)C(=O)OC[C@H]1OC(O)[C@H](NC(C)=O)[C@@H](OCC(=O)N[C@@H](CC)C(=O)N[C@H](CCC(=O)O)C(N)=O)[C@@H]1O` (stereo partly specified), for which the outcome (in the series on Mus musculus; in [13]) was Active. For the same compound, the Activity entry in the series on Oryctolagus cuniculus [1] is on record as “Non-Toxic”; in the series with Oryctolagus cuniculus [2], “Non-Toxic”; in [3], “Active”; in the series on Oryctolagus cuniculus [5], “Non-Toxic”; with Oryctolagus cuniculus [6], “Non-Toxic”; with Oryctolagus cuniculus [7] it was “Non-Toxic”. Besides, the Activity entry in the series on Oryctolagus cuniculus [9], with Oryctolagus cuniculus [12] and in the series on Oryctolagus cuniculus [14] was “Non-Toxic” throughout. Besides, the deltaT in the series on Oryctolagus cuniculus [4] was determined as 0.5 °C; in the series with Oryctolagus cuniculus [10] it was 0.6 °C. For the same compound, the result in series [8], in series [11] and in [15] was inactive.
In the case of `C[C@H](NC(=O)[C@@H](C)O[C@H]1[C@H](O)[C@@H](CO)OC(O)[C@@H]1NC(=O)CO)C(=O)N[C@H](CCC(=O)O)C(N)=O` (stereo partly specified), in [13], the result was Active.
On the same count and under the same terms, as for `C[C@H](N)C(=O)N[C@H](CCC(=O)NC12CC3CC(CC(C3)C1)C2)C(N)=O`, the entry is “inactive”.
Turning to `CCCCCCCCCCCCCCCCCC(=O)NCCCC[C@H](NC(=O)CC[C@@H](NC(=O)[C@H](CC)NC(=O)CO[C@H]1[C@H](O)[C@@H](CO)OC(O)[C@@H]1NC(C)=O)C(N)=O)C(=O)O` (stereo partly specified), the outcome (in the series with Mus musculus; in series [13]) was Active. Also, the Activity entry in the series on Oryctolagus cuniculus [1] is “Non-Toxic”; in the series with Oryctolagus cuniculus [2], “Non-Toxic”; in series [3], “Active”; in the series on Oryctolagus cuniculus [5] it was “Non-Toxic”; in the series with Oryctolagus cuniculus [6], “Non-Toxic”; in the series with Oryctolagus cuniculus [7], “Non-Toxic”. Also, the Activity entry with Oryctolagus cuniculus [9], in the series with Oryctolagus cuniculus [12] and with Oryctolagus cuniculus [14] was “Non-Toxic” in each case. Besides, the figures for the deltaT with Oryctolagus cuniculus [4] and with Oryctolagus cuniculus [10] were 0.5 °C and 0.4 °C, respectively. The outcome in [8], in [11] and in series [15] was inactive.
Regarding `CCCCCCCCCCCCCCCCCC(=O)OC[C@H]1OC(O)[C@H](NC(C)=O)[C@@H](O[C@H](C)C(=O)N[C@@H](C)C(=O)N[C@H](CCC(=O)O)C(N)=O)[C@@H]1O` (stereo partly specified), the result in [8] and in series [11] was inactive. The result in series [13] was Active.
For the compound `CCCCCCCCCCCCCCCCCC(=O)N[C@H]1[C@H](O[C@H]2[C@H](OCC(=O)N[C@@H](CC)C(=O)N[C@H](CCC(=O)O)C(N)=O)[C@@H](NC(C)=O)C(O)O[C@@H]2CO)O[C@H](CO)[C@@H](O)[C@@H]1O` (stereo partly specified), the result (in the series with Mus musculus; in series [13]) was Active. The Activity entry was “Non-Toxic” in the series with Oryctolagus cuniculus [1]; “Non-Toxic” in the series with Oryctolagus cuniculus [2]; “Active” in series [3]; “Non-Toxic” with Oryctolagus cuniculus [5]; “Non-Toxic” with Oryctolagus cuniculus [6]; “Non-Toxic” in the series with Oryctolagus cuniculus [7]. The Activity entry in the series with Oryctolagus cuniculus [9], in the series with Oryctolagus cuniculus [12] and in the series on Oryctolagus cuniculus [14] was “Non-Toxic” throughout. Further, the deltaT with Oryctolagus cuniculus [4] is 0.4 °C; with Oryctolagus cuniculus [10] it was 0.5 °C. The result in series [8], in [11] and in series [15] was inactive.
Take `CCCCCCCCCCCCCCCCCC(=O)OC[C@H]1OC(O)[C@H](NC(C)=O)[C@@H](OCC(=O)N[C@@H](CC)C(=O)N[C@H](CCC(=O)O)C(N)=O)[C@@H]1O` (stereo partly specified): the result (with Mus musculus; in series [13]) was Active. Also, the Activity entry is “Non-Toxic” in the series on Oryctolagus cuniculus [1]; “Non-Toxic” with Oryctolagus cuniculus [2]; “Active” in series [3]; “Non-Toxic” in the series with Oryctolagus cuniculus [5]; “Non-Toxic” in the series with Oryctolagus cuniculus [6]; “Non-Toxic” with Oryctolagus cuniculus [7]. The Activity entry in the series with Oryctolagus cuniculus [9], in the series on Oryctolagus cuniculus [12] and in the series on Oryctolagus cuniculus [14] was “Non-Toxic” throughout. Further, the deltaT in the series with Oryctolagus cuniculus [4] and with Oryctolagus cuniculus [10] was 0.6 °C throughout. Moreover, the result in [8], in series [11] and in series [15] was inactive.
For the compound `CCCCCCCCCCCCCCC(CCCCCCCCCCCCCC)C(=O)NCCCC[C@H](NC(=O)CC[C@@H](NC(=O)[C@H](CC)NC(=O)CO[C@H]1[C@H](O[C@@H]2O[C@H](CO)[C@@H](O)[C@H](O)[C@H]2NC(C)=O)[C@@H](CO)OC(O)[C@@H]1NC(C)=O)C(N)=O)C(=O)O` (stereo partly specified), the outcome (in the series with Mus musculus; in [13]) was Active. Besides, the Activity entry in the series with Oryctolagus cuniculus [1] is recorded as “Non-Toxic”; in the series with Oryctolagus cuniculus [2] it was “Non-Toxic”; in [3], “Active”; in the series on Oryctolagus cuniculus [5] it was “Non-Toxic”; with Oryctolagus cuniculus [6], “Non-Toxic”; with Oryctolagus cuniculus [7], “Non-Toxic”. Moreover, the Activity entry in the series on Oryctolagus cuniculus [9], in the series with Oryctolagus cuniculus [12] and in the series with Oryctolagus cuniculus [14] was “Non-Toxic” each time. Also, the deltaT was 0.5 °C in the series on Oryctolagus cuniculus [4] and 0.4 °C in the series on Oryctolagus cuniculus [10]. In addition, the outcome in series [8], in series [11] and in series [15] was inactive.
For `Nc1ncnc2c1ncn2[C@@H]1O[C@H](COP(=O)(O)OP(=O)(O)OP(=O)(O)O)[C@@H](O)[C@H]1O` [ADENOSINE TRIPHOSPHATE], the outcome in series [3] was Active.
